What all share (format): functional, cell-based
For one test, the system named is SK-BR-3. The test can be described thus: Cytotoxicity against human SK-BR-3 cells after 72 hrs by alamar blue assay. As to conditions: SK-BR-3, 72 h. A digest of the protocol:
(§1)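 Cells seeded and cultured overnight, then exposed to compound at varying concentrations for 72 h. Cells were then incubated 2-4 h in medium containing 10% Alamar blue, and fluorescence was read at ex 530/em 590 nm. Dose-response curves used at least five concentrations, and IC50 (50% growth inhibition) was taken from these curves. Culture was at 37 °C.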

The nature of test [1]: Cytotoxicity against human Bel7402 cells after 72 hrs by alamar blue assay. As to conditions: Bel-7402, 72 h. A digest of the protocol:
as §1

Another test deals with MDA-MB-468. As to the kind of experiment: Cytotoxicity against human MDA-MB-468 cells after 72 hrs by alamar blue assay. As to conditions: MDA-MB-468, 72 h. Put shortly:
as §1

Test [2] can be described thus: Cytotoxicity against human HL60 cells after 72 hrs by alamar blue assay. The settings on record: HL-60, 72 h. Put shortly: as §1
Test [3] concerns PC-3. The test can be described thus: Induction of mitotic arrest in human PC3 cells assessed as increase in supernumerary centrosome formation at 40 nM after 6 hrs using DAPI staining by immunofluorescence-based laser scanning confocal microscopy. Put shortly:
(§2)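 PC-3 cells on confocal dishes were exposed 6 h to compound (2 µM) or taxol (40 nM), then fixed in 4% paraformaldehyde overnight at 4 °C and blocked. They were stained overnight at 4 °C with anti-β-tubulin and anti-γ-tubulin (1:100 each), then 1 h with Alexa Fluor 488/647 secondaries, and co-stained for DNA. Spindles and centrosomes were imaged by confocal microscopy.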

The test system of test [4] is PC-3. The test can be described thus: Induction of mitotic arrest in human PC3 cells assessed as increase in multipolar spindle formation at 40 nM after 6 hrs using DAPI staining by immunofluorescence-based laser scanning confocal microscopy. Put shortly: as §2
Test [5] relates to PC-3. The test can be described thus: Induction of mitotic arrest in human PC3 cells assessed as increase in histone H3 phosphorylation at Ser10 at 40 nM after 24 hrs by Western blot method. A digest of the protocol:
(§3)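 PC-3 cells were treated 24 h with compound (0.5-4 µM) or taxol (40 nM) as positive control, then lysed in RIPA with PMSF and protease inhibitors. Lysates were run on SDS-PAGE and transferred to PVDF, which was blocked with 5% milk for 1 h. Membranes were probed overnight at 4 °C for MPM-2 (1:1000), phospho-H3 (1:600) or β-actin (1:1000), followed by HRP secondary and chemiluminescence.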

In test [6] the test system is PC-3. The test can be described thus: Induction of mitotic arrest in human PC3 cells assessed as increase in MPM-2 level at 40 nM after 24 hrs by Western blot method. Put shortly: as §3

Calls of active or inactive are those of the source. No cut-off for these calls is given here.

Regarding `S=C(NCc1cccnc1)SCCc1nnn[nH]1`, the values for the IC50 (in the test on SK-BR-3; in test [1]; in the test with MDA-MB-468) were over 100 µM, 57.7 µM and over 100 µM, respectively.
As to `Cc1cc(-c2nnc(CCSC(=S)NCc3cccnc3)o2)no1`, the results for the IC50 (with SK-BR-3; in test [1]; with MDA-MB-468) were 1.73 µM, 1.68 µM and 6.14 µM, respectively.
`O=[N+]([O-])c1ccc(-c2nnc(CCSC(=S)NCc3cccnc3)o2)cc1`: the values for the IC50 (in the test with SK-BR-3; in test [1]; with MDA-MB-468) were 1.54 µM, 1.84 µM and 4.6 µM, respectively.
For `O=C(CCSC(=S)NCc1cccnc1)NCc1ccccc1` the same measures were over 100 µM, over 100 µM and over 100 µM.
The matching figures for `S=C(NCc1cccnc1)SCCc1nnc(-c2cccnc2)o1`: 0.8 µM, 1.37 µM and 3.16 µM.
On to `OCCSC(=S)NCc1cccnc1`, for which the IC50 is 1.32 µM in the test on SK-BR-3, 3.65 µM in test [1] and 6.61 µM with MDA-MB-468.
For the compound `S=C(NCc1cccnc1)SCCc1nnc(-c2cccs2)o1`, the IC50 is 1.07 µM in the test on SK-BR-3, 1.34 µM in test [1] and 3.41 µM in the test on MDA-MB-468.
Consider `N#CCCSC(=S)NCc1cccnc1`, for which the IC50 in the test on SK-BR-3 is 2.84 µM; in test [1], 1.03 µM; in test [2], 0.74 µM; in the test on MDA-MB-468, 9.53 µM.
On to `N#CCCSC(=S)NCc1nnc(-c2ccccc2)o1`, for which the IC50 was 25.7 µM in test [1] and 14.2 µM in test [2].
Take `O=S(=O)(O)CCCSC(=S)NCc1cccnc1`: the figures for the IC50 (with SK-BR-3; in test [1]; with MDA-MB-468) were 6.77 µM, 6.59 µM and 11.1 µM, respectively.
Turning to `CC1(C)OB(CCCSC(=S)NCc2cccnc2)OC1(C)C`, the values for the IC50 (with SK-BR-3; in test [1]; in the test on MDA-MB-468) were 6.82 µM, 4.27 µM and 6.62 µM, respectively.
For `NC(=O)CCSC(=S)NCc1cccnc1`, the IC50 with SK-BR-3 was determined as 1.16 µM; in test [1], 3.33 µM; in the test with MDA-MB-468, 4.63 µM.
The matching figures for `Fc1ccccc1-c1nnc(CCSC(=S)NCc2cccnc2)o1`: 4.69 µM, 5.54 µM and 3.42 µM.
With `Cn1cccc1CNC(=S)SCCC#N`, the IC50 in test [1] turned out to be 227 µM; in test [2], 282 µM.
Take `S=C(NCc1cccnc1)SCCc1nnc(-c2cc3ccccc3s2)o1`: the IC50 is 5.32 µM in the test with SK-BR-3, 6.89 µM in test [1] and 6.77 µM in the test with MDA-MB-468.
With `FC(F)(F)c1ccc(-c2nnc(CCSC(=S)NCc3cccnc3)o2)cc1`, the IC50 came out at 2.4 µM in the test on SK-BR-3, 1.22 µM in test [1] and 5.49 µM in the test on MDA-MB-468.
For `S=C(NCc1cccnc1)SCCc1nnc(-c2ccc(Cl)cc2)o1` the same measures were 0.86 µM, 1.26 µM and 1.98 µM.
In the case of `N#CCCSC(=S)NCc1cnc2ccccc2c1`, the IC50 in test [1] came to 96.4 µM; in test [2] it was 5.18 µM.
On to `CC(=O)O[C@H]1C(=O)[C@@]2(C)[C@H]([C@H](OC(=O)c3ccccc3)[C@]3(O)C[C@H](OC(=O)[C@H](O)[C@@H](NC(=O)c4ccccc4)c4ccccc4)C(C)=C1C3(C)C)[C@]1(OC(C)=O)CO[C@@H]1C[C@@H]2O`, for which the result with PC-3 [3], in the test with PC-3 [4], in the test on PC-3 [5] and in the test with PC-3 [6] was Active.
As for `Cc1c(CNC(=S)SCCC#N)cnn1-c1ccccc1`, the figures for the IC50 in test [1] and in test [2] were 24.9 µM and 6.05 µM, respectively.
`N#CCCSC(=S)NCc1cnc(N2CCOCC2)nc1`: the IC50 was 22.4 µM in test [1] and 5.03 µM in test [2].
Turning to `S=C(NCc1cccnc1)SCCc1nnc(-c2cnccn2)o1`, the IC50 was found to be 1.29 µM in the test on SK-BR-3, 1.43 µM in test [1] and 1.71 µM in the test with MDA-MB-468.
Take `N#CCCSC(=S)NCc1cncs1`: the IC50 in test [1] came to 296 µM; in test [2], 109 µM.
For `S=C(NCc1cccnc1)SCCc1nnc(-c2ccco2)o1`, the IC50 in the test with SK-BR-3 turned out to be 0.81 µM; in test [1], 1.59 µM; in the test with MDA-MB-468 it was 3.32 µM.
For `S=C(NCc1cccnc1)SCCc1nc(-c2ccccc2)no1` the same measures were 1.29 µM, 2.8 µM and 10.1 µM.
Consider `CN1CCOc2cc(CNC(=S)SCCC#N)cnc21`, for which the IC50 in test [1] was 327 µM; in test [2], 82.8 µM.
Consider `S=C(NCc1cccnc1)SCCc1nnc(-c2cc[nH]c2)o1`, for which the IC50 in the test with SK-BR-3 was found to be 0.82 µM; in test [1], 1.17 µM; in the test with MDA-MB-468, 2.04 µM.
In the case of `S=C(NCc1cccnc1)SCCc1nnc(-c2ccc3ccccc3n2)o1`, the values for the IC50 (in the test with SK-BR-3; in test [1]; in the test on MDA-MB-468) were 0.79 µM, 1.95 µM and 3.5 µM, respectively.
For `S=C(NCc1cccnc1)SCCc1nc2ccccc2[nH]1` the same measures were 1.69 µM, 9.3 µM and 11.5 µM.
Take `Cc1cc(CNC(=S)SCCC#N)n(C)n1`: the IC50 in test [1] is 4.26 µM; in test [2] it was 4.17 µM.
On to `COc1ccc(-c2nnc(CCSC(=S)NCc3cccnc3)o2)cc1`, for which the IC50 is 2.96 µM with SK-BR-3, 1.54 µM in test [1] and 5.22 µM in the test on MDA-MB-468.
Take `S=C(NCc1cccnc1)SCCn1nc2ccccc2n1`: the IC50 with SK-BR-3 was determined as 0.98 µM; in test [1], 2.66 µM; with MDA-MB-468 it was 11.6 µM.
The matching figures for `S=C(NCc1cccnc1)SCCc1nc2ccccc2o1`: 0.82 µM, 2.88 µM and 4.3 µM.
For `S=C(NCc1cccnc1)SCCc1nc2ccccc2s1` the same measures were 1.39 µM, 3.56 µM and 9.71 µM.
The matching figures for `S=C(NCc1cccnc1)SCCc1nnc(-c2ccc3ncccc3c2)o1`: 0.85 µM, 1.79 µM and 1.69 µM.
For `CCCCOC(=O)CCSC(=S)NCc1cccnc1`, the values for the IC50 (with SK-BR-3; in test [1]; in the test on MDA-MB-468) were 4.46 µM, 6.35 µM and 12.8 µM, respectively.
For the compound `S=C(NCc1cccnc1)SCCc1nnc(-c2ccsc2)o1`, the IC50 in the test on SK-BR-3 came to 1.03 µM; in test [1], 1.23 µM; in the test with MDA-MB-468, 3.26 µM.
The matching figures for `CCOP(=O)(CCSC(=S)NCc1cccnc1)OCC`: 51 µM, 50.8 µM and 60.4 µM.
As to `Cc1nc(-c2ccccc2)oc1CNC(=S)SCCC#N`, the IC50 in test [1] amounted to 17.9 µM; in test [2], 7.88 µM.
Take `O=C(O)CCSC(=S)NCc1cccnc1`: the IC50 came out at 7.97 µM in the test on SK-BR-3, 7.42 µM in test [1] and 9.32 µM in the test on MDA-MB-468.
For `N#CCCSC(=S)NCc1nnc(-c2ccccc2)s1`, the IC50 in test [1] is 18.7 µM; in test [2], 11.8 µM.
With `CC(=O)CCSC(=S)NCc1cccnc1`, the results for the IC50 (with SK-BR-3; in test [1]; with MDA-MB-468) were 1.12 µM, 3.43 µM and 4.22 µM, respectively.

The values are drawn from ChEMBL document CHEMBL3769316, “Discovery of novel heteroarylmethylcarbamodithioates as potent anticancer agents: Synthesis, structure-activity relationship analysis and biological evaluation” (Eur J Med Chem, 2016).
